Screening data (PubChem BioAssay)
Rows were chosen to be rich in hits. Some 3.9% of all compounds tested hit in one or more screens of this group.
NF-kB expr up = raises NF-kB expression in human neuronal cells; NF-kB reporter expression; active compounds read high; AID 1239; fold change at 12.5 µM; 1.6% of 190,000 active; in the data active = fold change above about 3.3
FLuc act counter = firefly luciferase counter-screen for stimulation assays. P08659. ATPlite luciferase biochemical, luminescence, 10 min; 0 = ATP-free wells, 1 = DMSO control. activation factor at 10 µM. 200,000 tested, under 10 active;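 active = luciferase activation factor, scaled between plate controls, of at least 2 with compound at 10 µM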
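test system = cell-free luciferase reagent | medium = PBS as buffer for the ATP substrate | dosing = test compounds dosed from 2 mM stocks in 100% DMSO | incubation = 10 min at ambient temperature | detection = luminescence measurement of luciferase light output | benchmarks = low control with PBS replacing ATP, high control enzyme plus ATP without compound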
FLuc inhib CS = inhibits firefly luciferase, flagging false hits in luciferase inhibition screens; P08659; ATPLite firefly luciferase biochemical luminescence, 10 min; inhibition, % at 10 µM; 1.5% of 200,000 active; AID 1006;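 active = inhibition above about 50% when tested at 10 µM, limit read from the data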
Rad51 HR inh = blocks human Rad51 in homologous recombination. 0.085% of 200,000 active. hRad51 DNA strand exchange, fluorescence dequenching. inhibition, % at 10 µM. AID 1385;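 active = inhibition above 40% at the single screening dose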;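 note: 0% = DMSO control wells and 100% = blanks with heterologous ssDNA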
Target sequence (Q06609 whole entry, looked up): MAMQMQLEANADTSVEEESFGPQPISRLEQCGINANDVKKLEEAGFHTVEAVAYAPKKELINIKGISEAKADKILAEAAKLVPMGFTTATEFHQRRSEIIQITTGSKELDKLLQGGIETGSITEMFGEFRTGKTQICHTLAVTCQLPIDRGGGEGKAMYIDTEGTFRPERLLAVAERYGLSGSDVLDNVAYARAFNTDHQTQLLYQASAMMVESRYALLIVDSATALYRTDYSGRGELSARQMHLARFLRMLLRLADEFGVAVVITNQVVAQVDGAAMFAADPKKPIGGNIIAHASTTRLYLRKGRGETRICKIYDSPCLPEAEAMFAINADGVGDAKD
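Test system – preformed human Rad51 ssDNA filaments · Reagent – Donor/quencher-labelled 47-bp dsDNA substrate · Incubation – 37 °C 15-min filament assembly, 30-min compound preincubation, 15-min exchange · Signal – FRET fluorescence dequenching, excitation 485 nm, emission 520 nm · Read-out – percent inhibition from fluorescence, normalised to plate control and blank means · Benchmarks – plate control and blank wells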
APP 5'UTR act = APP 5'UTR luciferase reporter activation | SH-SY5Y APP 5'UTR luciferase reporter, luminescence; zero percent = DMSO vehicle wells | activation, % at 2 µM | 1% of 190,000 active;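 active = activation above a set limit, based on mean plus 3 SD of controls, cut at about 140% in these data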
STAT1 activator = STAT1 signaling activation | NIH 3T3 STAT1-luciferase reporter, IFN-gamma, luminescence; 100% = IFN-gamma alone, no compound | activation (% of control), % at 5.5 µM | 2.6% of 200,000 active;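 active = activation above the screen-wide mean activation plus 3 SD, cut at about 130% in these data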;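 note: raw ratio to IFN-gamma control signal so 100% means no change and 0% no light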
The depositor's hits bear a star; · = not tested or not shown.

SMILES	NF-kB expr up	FLuc act counter	FLuc inhib CS	Rad51 HR inh	APP 5'UTR act	STAT1 activator
CC(=O)c1cccc(NS(=O)(=O)c2ccc(N/C=C\C(=O)c3ccc(C)cc3)cc2)c1	1	1.1	-5.8	0.7	4.4	87.2
O=C(N/N=C/c1ccc(OC(=O)c2ccco2)cc1)c1ccccn1	2.41	0.5	51.8*	-4.1	67.5	111.6
CC(=O)N1N=C(c2cccc([N+](=O)[O-])c2)OC1c1ccccc1Cl (centres undefined)	1.37	1.1	-10.3	-6.2	22.3	107.1
Cc1cccc(/C(N)=N/OC(=O)N2CCOCC2)c1	1.58	0.8	16.8	2.2	18.6	115.7
O=S(=O)(NCc1cc(-c2ccccc2Cl)no1)c1ccccc1	1.02	1	-3.2	-10.9	-21.5	96.5
CCC1Oc2ccccc2N(CC(=O)NCc2ccco2)C1=O (centres undefined)	1.17	1	-4.3	-0.2	12.8	93.4
CNC(=O)c1cc2c(s1)-c1ccccc1CC2	1.97	1	3.5	1.4	18.0	144.0*
O=C(CSc1nnc(-c2ccc(O)cc2)n1Cc1ccco1)c1cccs1	1	1	-3.8	-0.1	7.5	95.3
CCOC(=O)C1(Cc2ccccc2Cl)CCN(C(=O)c2cnccn2)CC1	2.72	1	-1.5	·	41.8	149.4*
Cc1cccc(-n2c(C)cc(/C=N\NC(=O)c3ccco3)c2C)c1	1.95	0.6	35.3	17.2	60.6	145.2*
CNc1ncc(C(=O)c2ccc(Cl)cc2)s1	4.04*	0.6	37.4	-1.7	96.5	114.5
NC(=O)c1ccc(NC(=O)COC(=O)/C=C/c2ccc3c(c2)OCO3)cc1	·	·	·	-4.2	·	·
CC1(C)CC(=O)/C(=C\c2cccc([N+](=O)[O-])c2)C(C)(C)N1	1.33	1	-0.6	4.7	19.4	89.4
O=C(CCCCl)NC(=S)Nc1ccc(N2CCOCC2)cc1	·	·	·	9.6	·	·
O=C(Nc1ccccn1)c1csc2c1CCCC2	3.91*	0.6	43.7	-6.5	132.6	137.4*
CN(Cc1ccc(-n2cccn2)cc1)Cc1nc(-c2cnccn2)no1	1.14	1.1	-9.1	·	3.9	104.3
Fc1ccc(-c2nc3c(Cl)cc(C(F)(F)F)cn3c2Cl)cc1	2.12	1	-2.4	0.4	-2.2	109.6
COC(=O)CC(NC(=O)c1ccc(C)cc1)c1ccc2c(c1)OCO2 (centres undefined)	1.05	1	-2.1	1.1	10.6	103.3
O=C(Nc1ccc2cn[nH]c2c1)c1c(Cl)cccc1Cl	0.88	1	-2.8	0.4	12.1	95.2
Cc1cc(C(F)(F)F)nc(-n2cc(-c3cccc(N)c3)nn2)n1	1	1.1	-6.1	·	1.5	105.4
Cc1cc(N)n(-c2ccccc2)n1	1.19	1	-2.8	·	2.1	101.9
Cc1ccccc1C(=O)O/N=C(\N)c1ccncc1	1.93	0.3	68.9*	·	37.2	133.1*
O=C(Nc1cccnc1)c1sc2cccc(F)c2c1Cl	0.85	0.7	26.1	-17.5	82.8	132.6*
N/C(=N\OC(=O)C1CCCCC1)c1ccccn1	2.17	0.3	72.4*	-5.7	81.7	123.7
COCCNc1oc(-c2ccc(Cl)cc2)nc1C#N	2.36	1	2.1	·	49.7	129.2*
SMILES	NF-kB expr up	FLuc act counter	FLuc inhib CS	Rad51 HR inh	APP 5'UTR act	STAT1 activator
O=C(CNC(=O)c1cccc(OC(F)F)c1)OCC(=O)c1ccccc1	1	1	-3.5	1.0	21.9	101.0
Cc1nc2sc(-c3ccccc3)cc2c(=O)n1-n1cccc1	1.08	0.8	16.8	1.3	142.3*	145.0*
COc1ccc(C(=O)Oc2ccc3c(c2)OCO3)cc1OC	1.74	1	2.9	2.1	20.6	97.8
Oc1cccc2ccc(/C=C/c3c(F)cccc3Cl)nc12	5.44*	0.8	24.4	1.8	136.4*	97.0
COC(=O)Cc1c(C)nc2nc(-c3ccc(C)cc3)[nH]n2c1=O	1.18	0.5	50.0*	-12.8	16.6	98.5
COc1ccc(-c2cc(C(=O)NCC(C)C)no2)cc1	5.01*	0.9	13.5	-1.2	25.7	132.8*
O=C(N/N=C/c1cccnc1)c1ccc([N+](=O)[O-])cc1	0.94	0.3	67.3*	-2.5	-4.5	101.3
Nc1nc(CSC(=S)N2CCOCC2)nc(Nc2ccccc2)n1	1.66	1	-1.8	-3.1	42.2	131.3*
Cc1cc(C)cc(OCC(=O)OCC(=O)c2ccc3c(c2)NC(=O)CO3)c1	3.6*	1.1	-5.0	-3.6	·	108.9
COc1ccc(Nc2oc(-c3ccccc3)nc2C#N)cc1	1.75	1	-0.3	-6.4	39.4	131.6*
CO/N=C/c1ccc(N2CCCC2)c([N+](=O)[O-])c1	2.2	0.8	18.1	-10.2	14.8	129.6*
COc1ccc(N2CCN(C(=O)NC3CC(=O)N(c4ccc(OC)cc4)C3)CC2)cc1 (centres undefined)	0.95	1	-2.0	7.9	2.1	100.5
COc1cc(OC)c2c(=O)cc(-c3ccccc3)oc2c1	1.62	0.4	58.0*	·	62.0	116.1
COc1ccc(CNC(=O)CCSCc2ccccc2C)cc1	1.08	1	3.1	1.9	36.2	94.9
S=c1nc[nH]c2c1ncn2C1CCCC1	·	·	·	4.0	·	·
Cc1ccc(/C=N/NC(=O)c2ccncc2)o1	1.13	1	-0.1	4.3	3.0	101.7
Cc1cc2nc(-c3ccc(SCc4ccccn4)nc3)[nH]c2cc1C	2	0.8	17.5	-2.0	48.9	134.7*
Cc1oc2cc3c(C(=O)N4CCCCC4)c(C)oc3cc2c1C(=O)N1CCCCC1	0.88	1	1.6	2.7	71.4	139.1*
O=C1CC(c2ccccc2)Sc2nc3ccccc3n21 (centres undefined)	2.45	0.6	43.0	5.4	167.8*	131.7*
CCN1CCN(c2nc(S(=O)(=O)c3ccc(C)cc3)c(Cl)s2)CC1	1.14	1	-3.0	1.9	15.8	89.7
Cc1ccc(C(=O)NCCc2ccc(S(N)(=O)=O)cc2)cc1[N+](=O)[O-]	1.29	1	0.9	4.2	8.9	96.8
O=[N+]([O-])c1cccc(-c2cn(-c3ccccc3)c(=S)[nH]2)c1	1.16	1	-3.8	6.0	9.9	105.2
Cc1cc(Nc2ccccc2C(=O)O)n(-c2ccc([N+](=O)[O-])cc2)n1	·	·	·	2.4	·	·
CCN1C(=O)N[C@@H](c2ccco2)C(C(=O)OC)=C1C	·	·	·	8.3	·	·
CC(C)(C)OC(=O)N/N=C\c1cccnc1	1.71	0.2	77.6*	-4.6	15.2	113.8
COC(=O)CCCn1c(C)cc(C(=O)CCl)c1C	3.63*	1.1	-7.5	-10.2	-15.5	86.5
Cc1ccc(C(=O)/C=C/c2ccc(F)cc2)o1	1.26	0.2	84.8*	7.3	1.4	103.9
Cc1ccccc1-n1c(C)cc(/C=N/NC(=O)c2ccncc2)c1C	1.48	0.4	55.2*	10.4	17.6	109.6
